According to ChEMBL document CHEMBL4513216, “Probing the Open Global Health Chemical Diversity Library for Multistage-Active Starting Points for Next-Generation Antimalarials” (ACS Infect Dis, 2020):

Assay: Toxicity liver stage against HepG2, at 10uM
Assay type: cell-based
Set-up: test concentration 10 uM, cell line HepG2-A16-CD81EGFP
Conditions: human, HepG2-A16-CD81EGFP cells; read-out: INHIBITION
How it was run: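 Uninfected HepG2-A16-CD81EGFP cells, 3 × 10^3 per well, 1536-well, plated on prespotted compound at 10 μM final, parasite-free screening media added to match infected plates; puromycin 10 μM positive, DMSO 0.5% negative; run in parallel with 48 h PbLuc assay at 37 °C, 5% CO2; viability by CellTiter-Glo luminescence, normalized to controls.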
`CO[C@H]1COCCN(C(=O)c2ccc(C(F)(F)F)cc2)C1` showed a cytotoxicity at 10 µM of 4.94%.
`Cc1nccn1-c1ccc(=O)n(CCNC(=O)c2cccs2)n1` gave a cytotoxicity at 10 µM of -5.51%.
`COCCN1CCN(c2ccc3ccc(C(=O)NC4CC4)cn23)CC1` showed a cytotoxicity at 10 µM of -4.37%.
Compound `CCS(=O)(=O)N1CCOC2(COCCN(C(C)=O)C2)C1` (configuration not stated) has a cytotoxicity at 10 µM of 15.7%.
Work on `Cc1nnc([C@@H]2C[C@H]3CN(C(=O)c4sccc4C)C[C@H]3O2)[nH]1` yielded a cytotoxicity at 10 µM of 16%.
With `COCCCN1CCCCC12CC(=O)N(Cc1ccccn1)C2` (configuration not stated) the cytotoxicity at 10 µM was 1.95%.
Compound `CCOC(=O)c1cnn(-c2cc(Oc3cc(C)ccc3C)ncn2)c1N` has a cytotoxicity at 10 µM of 11.3%.
Compound `Cc1cnc(N2C(=O)CSC2c2ccccc2)s1` (configuration not stated) has a cytotoxicity at 10 µM of -1.14%.
In the case of `O=C1CC(c2ccsc2)c2c(n(C3CCOCC3)[nH]c2=O)N1` (configuration not stated), the cytotoxicity at 10 µM is reported as 0.847%.
With `CCc1nc(Nc2ccc(C(=O)NC)cc2)c2c(n1)c(C)nn2CC` the cytotoxicity at 10 µM was 9.38%.
For `c1cn(-c2nccnc2C2CCCN(C3CCOCC3)C2)cn1` (configuration not stated), the cytotoxicity at 10 µM was 4.19%.
Compound `CN(CC1CCOCC1)C1CCCN(c2ccccn2)C1` (configuration not stated) has a cytotoxicity at 10 µM of -0.48%.
In the case of `O=C(c1ccccc1F)N1CCOC(c2nc(-c3ncccn3)no2)C1` (configuration not stated), the cytotoxicity at 10 µM is reported as -2.5%.
For `O=C(NC[C@]1(O)CN(Cc2ccc(F)cc2)C[C@H]1O)c1ccccn1`, the cytotoxicity at 10 µM was -7.8%.
Compound `CN(Cc1cnn(C)c1)CC(O)c1ccc2c(c1)OCCCO2` (configuration not stated) has a cytotoxicity at 10 µM of 2.85%.
Work on `Cc1ncc(C(=O)NCCNc2ncccn2)s1` yielded a cytotoxicity at 10 µM of 3.79%.
Work on `Cc1noc(C(C)Nc2ccc3oc(C(C)C)nc3c2)n1` (configuration not stated) yielded a cytotoxicity at 10 µM of -7.84%.
`Cc1nc(CN(C)S(=O)(=O)c2ccc(F)cc2Br)no1` gave a cytotoxicity at 10 µM of -6.26%.
Compound `CCn1ccnc1CN1CCN(C(C)C(=O)NCc2ccco2)CC1` (configuration not stated) has a cytotoxicity at 10 µM of 7.79%.
`Cn1c(=O)n(C)c2cc(NS(=O)(=O)Cc3cccc(F)c3)ccc21` showed a cytotoxicity at 10 µM of 6.37%.
With `CCC(CO)NC(=O)Nc1ccc(OCC(F)(F)F)c(C)c1` (configuration not stated) the cytotoxicity at 10 µM was 10.9%.
Work on `CC(C)(C)c1cc(=O)[nH]c(C2(N)CCCC2)n1` yielded a cytotoxicity at 10 µM of 8.79%.
Work on `Cc1cc(CNC2(CO)CCOCC2)ccc1Br` yielded a cytotoxicity at 10 µM of 17.4%.
`c1cc(CCN2CCCC2CN2CCCCC2)ccn1` (configuration not stated) showed a cytotoxicity at 10 µM of 0.295%.
With `CC1CN(S(=O)(=O)c2ccc(F)cc2)c2cccnc2O1` (configuration not stated) the cytotoxicity at 10 µM was -0.781%.
In the case of `CCc1cc(=O)[nH]c(-c2ccc(NCCc3ccc(O)cc3)nc2)n1`, the cytotoxicity at 10 µM is reported as 61.1%.
`CCC(C)(CO)NC(=O)Nc1cc2c(cc1SC)OCCO2` (configuration not stated) gave a cytotoxicity at 10 µM of -10.5%.
`CCOc1ccccc1N(C)C(=O)c1ccc(Cl)cn1` gave a cytotoxicity at 10 µM of 0.0381%.
For `O=C(NCC1(N2CCOCC2)CCSC1)Nc1ccccn1` (configuration not stated), the cytotoxicity at 10 µM was 8.64%.
With `CCOc1cc(C)ccc1NS(=O)(=O)c1cc(C)c(C(=O)O)s1` the cytotoxicity at 10 µM was -6.44%.
For `CCN(CC(C)C#N)C(=O)CSc1ccc(C(F)(F)F)cn1` (configuration not stated), the cytotoxicity at 10 µM was 9.81%.
For `Cc1cccc(S(=O)(=O)NC(=O)CCc2cscn2)c1`, the cytotoxicity at 10 µM was 0.983%.
Work on `CCc1ccc(C(=O)N(CC)Cc2ccoc2)cc1S(C)(=O)=O` yielded a cytotoxicity at 10 µM of -4.89%.
In the case of `O=C(NCCNC(=O)C1CCCCC1)NCCn1cccc1`, the cytotoxicity at 10 µM is reported as 2.89%.
With `CCN(CC)CCNC(=O)c1ccc(Cl)c(NS(C)(=O)=O)c1` the cytotoxicity at 10 µM was 5.53%.
`Cc1noc(OCCOc2ccc(C#N)cc2)n1` gave a cytotoxicity at 10 µM of 0.00742%.
With `N#CCCN(Cc1cccnc1)C(=O)c1ccc(-n2cnnn2)cc1` the cytotoxicity at 10 µM was 4.59%.
Work on `CC(C)OC(=O)NCc1ccc(NCc2cnn(C(C)(C)C)c2)cc1` yielded a cytotoxicity at 10 µM of -0.741%.
Compound `CC1CCN(C(=O)NCC(=O)N(C)CC(F)(F)F)C1` (configuration not stated) has a cytotoxicity at 10 µM of 1.82%.
In the case of `CC(C)n1ncc2c1NC(=O)C(C#N)C21CCCCC1` (configuration not stated), the cytotoxicity at 10 µM is reported as -0.47%.
For `O=C(NC[C@H]1C[C@@H]2CN(C(=O)c3ccco3)C[C@@H]2O1)c1ccsc1`, the cytotoxicity at 10 µM was -90.8%.
For `Cn1cc(CNC2CCc3c(ccc(=O)n3C)C2)cn1` (configuration not stated), the cytotoxicity at 10 µM was -115%.
`COc1nn(C)c2c1CCCN(C(=O)c1cnccn1)C2` showed a cytotoxicity at 10 µM of -84.3%.
`CN(C)c1nccc(NCc2cc(-c3cccs3)n[nH]2)n1` gave a cytotoxicity at 10 µM of -5.03%.
Work on `O=c1[nH]c(-c2ccncc2)ncc1-c1ccnc(NC2CC2)n1` yielded a cytotoxicity at 10 µM of -11.7%.
`NS(=O)(=O)NCc1cc(-c2ccco2)n(CC(F)(F)F)n1` showed a cytotoxicity at 10 µM of -4.41%.
Compound `CCCn1c(C)c(CC(=O)NC(C)CO)c2c1CC(C)(C)CC2=O` (configuration not stated) has a cytotoxicity at 10 µM of -10.5%.
`Cc1cc(-c2ccc(C(C)N3CCOCC3)cc2)cnc1N` (configuration not stated) showed a cytotoxicity at 10 µM of -2.36%.
Work on `CC(C)N1CC2(CCC1=O)CCN(C(=O)c1cc(F)ccc1Cl)CC2` yielded a cytotoxicity at 10 µM of 0.247%.
With `CN(C)C(C(=O)N1CCN(CC(F)(F)F)CC1)c1ccccc1F` (configuration not stated) the cytotoxicity at 10 µM was -2.42%.
For `c1ccc(Cn2cccn2)c(CN2CCCCC2CCn2ccnc2)c1` (configuration not stated), the cytotoxicity at 10 µM was -12%.
For `O=C(NCCCn1cnnc1)C1CCCN(C2CCCC2)C1` (configuration not stated), the cytotoxicity at 10 µM was -0.121%.
For `OC1CCCOC12CCN(Cc1nnc(-c3cccnc3)o1)CC2` (configuration not stated), the cytotoxicity at 10 µM was 4.49%.
For `CCOc1ccc(C(=O)N2CCCC(c3nccn3C)C2)cc1OCC` (configuration not stated), the cytotoxicity at 10 µM was -6.77%.
In the case of `Cc1cc2[nH]c(CN3CCOC(C(F)(F)F)C3)cc(=O)n2n1` (configuration not stated), the cytotoxicity at 10 µM is reported as -21.2%.
Compound `CC(C1CCN(Cc2cnc(-c3cccs3)nc2)CC1)N(C)C` (configuration not stated) has a cytotoxicity at 10 µM of -11.3%.
Compound `O=C(NCCOc1ccccc1)C1NCCc2[nH]cnc21` (configuration not stated) has a cytotoxicity at 10 µM of 8.01%.
In the case of `CC(C)(C)n1cc(C2=CCN(CCc3ccccn3)CC2)cn1`, the cytotoxicity at 10 µM is reported as -0.505%.
`CCn1cc(CNc2ccc3nccnc3c2)cn1` gave a cytotoxicity at 10 µM of 1.42%.
In the case of `NCCn1cc(C(=O)N2CCCCCC2c2cccc(F)c2)nn1` (configuration not stated), the cytotoxicity at 10 µM is reported as 8.48%.
`CN(Cc1noc(-c2ccccc2)n1)C(=O)CSc1nnc(N)s1` gave a cytotoxicity at 10 µM of 0.712%.
`Cc1nnc(-c2cccc(N3CCC(NC4CCSC4)CC3)c2)s1` (configuration not stated) gave a cytotoxicity at 10 µM of 0.276%.
`CCOc1ccccc1-c1cc2c(cc1C(N)=O)OCO2` gave a cytotoxicity at 10 µM of 5.05%.
In the case of `CCCc1nc(C(=O)N2CCN(C(=O)OC)CC2)cs1`, the cytotoxicity at 10 µM is reported as -9.85%.
Compound `CC(C)N1CCC(Cc2cc(-c3ccccc3C(=O)O)ncn2)CC1` has a cytotoxicity at 10 µM of -5.28%.
Work on `CCOc1ncccc1NC(=O)N1CCN(Cc2ccncc2)CC1` yielded a cytotoxicity at 10 µM of -2.54%.
In the case of `CC1CN(C)CCN1CC(=O)NCCOc1ccc2c(c1)OCO2` (configuration not stated), the cytotoxicity at 10 µM is reported as -6.66%.
Compound `Cc1cc(C)n(CC2CN(CC(=O)NCc3cccs3)CCO2)n1` (configuration not stated) has a cytotoxicity at 10 µM of -9.89%.
Work on `Cc1cc(C)n(CC2CN(CCOc3cccc(F)c3)CCO2)n1` (configuration not stated) yielded a cytotoxicity at 10 µM of -7.44%.
`CN(CC(=O)N1CCN(c2ccccc2F)CC1)c1cnccn1` showed a cytotoxicity at 10 µM of -0.341%.
`Cc1nn(C)c(Cl)c1C1CCCN1C(=O)c1cc(Cl)c[nH]1` (configuration not stated) gave a cytotoxicity at 10 µM of -6.83%.
Work on `Cc1cccc(CN2C(=O)CCC23CCN(C(=O)N2CCCC2)CC3)n1` yielded a cytotoxicity at 10 µM of 4.56%.
In the case of `O=C(c1ccc[nH]1)N1CCn2cc(CN3CCCC3)nc2C1`, the cytotoxicity at 10 µM is reported as 3.09%.
`c1cnc(N2CC3(CCN(CC4CCOC4)CC3)c3ccccc32)nc1` (configuration not stated) gave a cytotoxicity at 10 µM of -6.78%.
In the case of `CN(C)CC(=O)N1CCC2(CC1)Cc1ccccc1CN(C)C2=O`, the cytotoxicity at 10 µM is reported as -2.96%.
Compound `Fc1cccc(CN2C[C@@H]3CN(Cc4ccccn4)C[C@@H]3C2)c1` has a cytotoxicity at 10 µM of -1.07%.
Compound `N#Cc1cccc(C(=O)N2CCc3c(COCC4CC4)cncc3C2)c1` has a cytotoxicity at 10 µM of 8.25%.
`COc1ccc(CN2CCC3(CC2)CC(CC(=O)NC(C)C)CO3)cc1` (configuration not stated) showed a cytotoxicity at 10 µM of -1.27%.
With `c1coc(CN2CCC3(CCOCC3COCC3CC3)CC2)c1` (configuration not stated) the cytotoxicity at 10 µM was 2.79%.
Work on `Cc1occc1C(=O)N1CCO[C@H]2[C@H](Oc3cccnc3)CC[C@@H]21` yielded a cytotoxicity at 10 µM of -93.4%.
For `O=S(=O)(c1cccnc1)N1C[C@H]2CC[C@@H](C1)N(Cc1ccccc1)C2`, the cytotoxicity at 10 µM was -5.79%.
For `CN(C)c1nc2cn(C3CCSCC3)c(=O)c-2c[nH]1`, the cytotoxicity at 10 µM was 8.56%.
